ChEMBL document CHEMBL1806417, “Antiproliferative activity and QSAR studies of a series of new 4-aminomethylidene derivatives of some pyrazol-5-ones” (Bioorg Med Chem Lett, 2011)
pIC50: −log10 of the molar value. Calls of active or inactive are those of the source. The rule behind the calls is not given here.

Columns and labels:
[1] = test system: MDA-MB-453; assay: Antiproliferative activity against human MDA-MB-453 cells assessed as cell survival after 72 hrs by MTT assay; type: functional, cell-based; details: MDA-MB-453, 72 h
Procedure, shortened: (§1)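 Monolayer cultures in RPMI-1640 with L-glutamine (3 mM), 10% heat-inactivated FBS, 25 mM Hepes, pH 7.2, and extra glucose (1.11 g/L), at 37°C and 5% CO2. Seeding was 7000 cells/well for MDA-MB-361 and 3000 cells/well for MDA-MB-453. After 24 h, five two-fold dilutions were added for 72 h. MTT readout (Ohno–Abe modification). IC50 was read from the survival-versus-concentration curve; mean ± SD of three independent experiments.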

[2] = test system: MDA-MB-453; assay: Cell cycle arrest in human MDA-MB-453 cells assessed as accumulation at sub-G1 phase at 2 times IC50 after 24 hrs using propidium iodide staining by flow cytometry; type: functional, cell-based
Procedure, shortened: (§2)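 Cells were seeded at 3 × 10⁵ per well and treated or left untreated for 24 h. They were trypsinized and fixed overnight in ice-cold 70% ethanol at -20°C, then washed in PBS. RNase was applied at 37°C for 30 min, followed by propidium iodide for at least 30 min. DNA content and cell-cycle distribution were measured by FACScan flow cytometry on at least 10,000 cells per sample.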

[3] = test system: MDA-MB-361; assay: Antiproliferative activity against human MDA-MB-361 cells assessed as cell survival after 72 hrs by MTT assay; type: functional, cell-based; details: MDA-MB-361, 72 h; procedure, shortened: as §1
[4] = test system: MS-1; assay: Antiangiogenic activity in mouse MS1 cells assessed as inhibition tube-like structure formation at 10 uM after 12 hrs by microscopy
[5] = test system: MS-1; assay: Antiangiogenic activity in mouse MS1 cells assessed as inhibition tube-like structure formation at 3 uM after 12 hrs by microscopy; type: functional, cell-based
[6] = test system: MDA-MB-361; assay: Cell cycle arrest in human MDA-MB-361 cells assessed as accumulation at G2/M phase at 2 times IC50 after 24 hrs using propidium iodide staining by flow cytometry (reference value: 14.15 %); type: functional; procedure, shortened: as §2
[7] = test system: MDA-MB-361; assay: Cell cycle arrest in human MDA-MB-361 cells assessed as accumulation at S phase at 2 times IC50 after 24 hrs using propidium iodide staining by flow cytometry (Rvb =15.72 %); type: functional; procedure, shortened: as §2
[8] = test system: MDA-MB-361; assay: Cell cycle arrest in human MDA-MB-361 cells assessed as accumulation at G1 phase at 2 times IC50 after 24 hrs using propidium iodide staining by flow cytometry (Rvb =64.36 %); type: functional; procedure, shortened: as §2
[9] = test system: MDA-MB-361; assay: Cell cycle arrest in human MDA-MB-361 cells assessed as accumulation at sub-G1 phase at 2 times IC50 after 24 hrs using propidium iodide staining by flow cytometry (Rvb =2.21 %); type: functional; procedure, shortened: as §2
[10] = test system: MS-1; assay: Antiangiogenic activity in mouse MS1 cells assessed as inhibition tube-like structure formation at 3 uM after 12 hrs by microscopy
[11] = test system: MS-1; assay: Antiangiogenic activity in mouse MS1 cells assessed as inhibition tube-like structure formation at 30 uM after 12 hrs by microscopy; type: functional, cell-based
[12] = test system: MS-1; assay: Antiangiogenic activity in mouse MS1 cells assessed as inhibition tube-like structure formation at 10 uM after 12 hrs by microscopy; type: functional, cell-based

SMILES	pIC50 [1]	Activity [2]	pIC50 [3]	Activity [11]	also measured
O=C(O)[C@H](CO)N/C=C1\C(=O)N(c2ccccc2)N=C1c1ccccc1	4.31	Active	4.28	–	Activity [4]: inactive
O=C1/C(=C\Nc2cc(-c3ccccc3)[nH]n2)C(c2ccccc2)=NN1c1ccccc1	5.06	Active	4.91	–	Activity [5]: Active
O=C(O)[C@H](Cc1ccccc1)N/C=C1\C(=O)N(c2ccccc2)N=C1c1ccccc1	4.98	Active	4.94	–	Activity [5]: Active
O=C1/C(=C\Nc2cc(-c3ccco3)[nH]n2)C(c2ccccc2)=NN1c1ccccc1	4.91	Active	4.87	–	Activity [6]: 13.9%; Activity [7]: 7.33%; Activity [8]: 51.38%; Activity [9]: 21.95%; Activity [5]: Active
CCOC(=O)c1c[nH]nc1N/C=C1\C(=O)N(c2ccccc2)N=C1c1ccccc1	4.71	Active	4.61	–	Activity [10]: inactive
Cc1cc(N/C=C2\C(=O)N(c3ccccc3)N=C2c2ccccc2)n[nH]1	4.99	Active	5.00	–	Activity [6]: 14.12%; Activity [7]: 11.64%; Activity [8]: 46.79%; Activity [9]: 19.43%; Activity [5]: Active
O=C1NN=C(c2ccccc2)/C1=C/N[C@@H](CO)C(=O)O	4.63	–	3.98	Active	–
O=C1NN=C(c2ccccc2)/C1=C/N[C@@H](Cc1ccccc1)C(=O)O	4.02	–	4.17	–	Activity [4]: inactive
O=C1NN=C(c2ccccc2)/C1=C/Nc1cc[nH]n1	4.13	–	4.02	inactive	–
CSCC[C@H](N/C=C1\C(=O)NN=C1c1ccccc1)C(=O)O	4.38	–	3.98	Active	–
CCOC(=O)c1c[nH]nc1N/C=C1\C(=O)NN=C1c1ccccc1	4.13	–	3.92	–	Activity [10]: inactive
O=C(O)[C@H](Cc1ccc(O)cc1)N/C=C1\C(=O)N(c2ccccc2)N=C1c1ccccc1	4.96	Active	4.61	–	Activity [10]: inactive
O=C1NN=C(c2ccccc2)/C1=C/N[C@@H](Cc1c[nH]c2ccccc12)C(=O)O	4.38	–	4.03	Active	–
O=C1NN=C(c2ccccc2)/C1=C/Nc1cc(-c2ccccc2)[nH]n1	4.94	–	4.37	–	Activity [4]: inactive
O=C1/C(=C\Nc2cc[nH]n2)C(c2ccccc2)=NN1c1ccccc1	4.46	Active	4.29	–	Activity [6]: 15.58%; Activity [7]: 7.81%; Activity [8]: 47.94%; Activity [12]: Active; Activity [9]: 21.55%
CSC[C@H](N/C=C1\C(=O)NN=C1c1ccccc1)C(=O)O	3.98	–	4.01	Active	–
O=C(O)[C@H](Cc1c[nH]cn1)N/C=C1\C(=O)N(c2ccccc2)N=C1c1ccccc1	4.15	Active	4.06	inactive	–
O=C1NN=C(c2ccccc2)/C1=C/Nc1cc(-c2ccco2)[nH]n1	4.68	–	4.20	–	Activity [4]: inactive
O=C1NN=C(c2ccccc2)/C1=C/N[C@@H](Cc1ccc(O)cc1)C(=O)O	4.53	–	4.21	–	Activity [4]: inactive
O=C(O)[C@H](Cc1c[nH]c2ccccc12)N/C=C1\C(=O)N(c2ccccc2)N=C1c1ccccc1	5.01	Active	4.47	–	Activity [4]: inactive
O=C1NN=C(c2ccccc2)/C1=C/N[C@@H](Cc1c[nH]cn1)C(=O)O	4.13	–	3.95	Active	–
CSC[C@H](N/C=C1\C(=O)N(c2ccccc2)N=C1c1ccccc1)C(=O)O	5.02	Active	4.85	–	Activity [10]: inactive
Cc1cc(N/C=C2\C(=O)NN=C2c2ccccc2)n[nH]1	4.03	–	4.02	Active	–
CSCC[C@H](N/C=C1\C(=O)N(c2ccccc2)N=C1c1ccccc1)C(=O)O	5.03	Active	4.90	–	Activity [10]: inactive
O=C(O)[C@@H](Cc1ccccc1)N/C=C1\C(=O)N(c2ccccc2)N=C1c1ccccc1	5.02	Active	4.93	–	Activity [10]: inactive
